Tested on in one series: not listed separately
Kind of series: Solubility of the compound in DMSO. In kind it is physicochemical.
Details: not given
For the compound `COc1ccc(-c2ccc3c(C)nc4oc(-c5ccccc5)nc4c3n2)cc1`, the solubility result was “Insoluble”.
On the same count and under the same terms, in the case of `COc1ccc(-n2nnc3c4[nH]c(=O)ccc4c(C)nc32)cc1` it was “Soluble”.
Take `Cc1ccc2c(C)nc3c(nnn3-c3ccccc3)c2n1`: the solubility entry is reported as “Soluble”.
For `COc1ccc(-c2ccc3c(C)nc4oc(-c5ccc(OC)cc5)nc4c3n2)cc1`, the solubility result is reported as “Insoluble”.
For `COc1ccc(-n2nnc3c4nc(-c5ccccc5)ccc4c(C)nc32)cc1`, the solubility entry is given as “Insoluble”.
The same measure, in the same setting: in the case of `COc1cc(-n2nnc3c4nc(-c5ccccc5)ccc4c(C)nc32)cc(OC)c1OC` it was “Soluble”; in that of `COc1ccc(-c2nc3c(nc(C)c4ccc(-c5ccccc5OC)nc43)o2)cc1`, “Insoluble”.
With `Cc1nc2oc(-c3ccccc3)nc2c2[nH]c(=O)ccc12`, the solubility result is “Soluble”.
As to `COc1ccc(-c2ccc3c(C)nc4c(nnn4-c4ccc(OC)cc4)c3n2)cc1`, the solubility result was “Soluble”.
As for `Cc1nc2c(nnn2-c2ccccc2)c2nc(-c3ccccc3)ccc12`, the solubility entry was “Soluble”.
`COc1cc(-n2nnc3c4nc(C)ccc4c(C)nc32)cc(OC)c1OC`: the solubility result is listed as “Insoluble”.
For the compound `COc1cc(-c2nc3c(nc(C)c4ccc(=O)[nH]c43)o2)cc(OC)c1OC`, the solubility result is reported as “Insoluble”.

Tested on in the next series: not listed separately
Kind of series: Selectivity index, ratio of EC50 for human MCF10A cells under UV irradiation at 1.5 J/cm2 to EC50 for human MCF7 cells under UV irradiation at 1.5 J/cm2. In kind it is toxicity. The settings on record: MCF10A cells versus MCF7 cells, read-out: Ratio EC50. Summed up:
(§1)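 SI is the EC50 under irradiation in non-tumor MCF10A cells divided by the EC50 under irradiation in the tumor line. Both were MTT read-outs 72 h after 1.5 J/cm² at 365 nm.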
Turning to `COc1ccc(-c2ccc3c(C)nc4c(nnn4-c4ccc(OC)cc4)c3n2)cc1`, the selectivity ratio was > 1.

Tested on in the next series: not listed separately
The experiment in a line: Dark toxicity against human MCF10A cells preincubated for 5 mins followed by compound washout and measured after 72 hrs by MTT assay. In kind it is cell-based, MCF-10A.
Details: not given
Summed up:
(§2)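 Cells were plated and allowed to attach overnight. Compounds were diluted in DMSO (0.5% final), with each concentration in triplicate, and applied for 5 min. Cells were then washed in PBS and given fresh medium. Without irradiation, cells were held 72 h at up to 50 μM. MTT (5 mg/mL stock) was added for 4 h, crystals were dissolved in SDS/HCl overnight, and absorbance was read at 540 nm. CC50 is the concentration killing 50% of cells, taken as the mean of at least three experiments.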
(Tetrazolium dyes change colour on reduction, which living cells bring about.)
In general, CC50 refers to the concentration that lowers cell viability or growth by half. Read a low CC50 as greater toxicity to the cells. As to `COc1ccc(-n2nnc3c4[nH]c(=O)ccc4c(C)nc32)cc1`, the half-maximal cytotoxic concentration (CC50) at 72 h was > 50 µM.
`Cc1ccc2c(C)nc3c(nnn3-c3ccccc3)c2n1`: the CC50 at 72 h is > 50 µM.
Same read-out and setting: in the case of `COc1cc(-n2nnc3c4nc(-c5ccccc5)ccc4c(C)nc32)cc(OC)c1OC` it was > 50 µM; in that of `Cc1nc2oc(-c3ccccc3)nc2c2[nH]c(=O)ccc12`, > 50 µM.
On to `COc1ccc(-c2ccc3c(C)nc4c(nnn4-c4ccc(OC)cc4)c3n2)cc1`, for which the CC50 at 72 h is > 50 µM.
Regarding `Cc1nc2c(nnn2-c2ccccc2)c2nc(-c3ccccc3)ccc12`, the CC50 at 72 h is > 50 µM.

Tested on in another series: not listed separately
The experiment in a line: Selectivity index, ratio of EC50 for human MCF10A cells under UV irradiation at 1.5 J/cm2 to EC50 for human HT-29 cells under UV irradiation at 1.5 J/cm2. It is filed as toxicity. The settings on record: MCF10A cells versus HT-29 cells, read-out: Ratio EC50. Summed up:
as §1
`COc1ccc(-c2ccc3c(C)nc4c(nnn4-c4ccc(OC)cc4)c3n2)cc1`: the selectivity ratio was > 29.

Tested on in a further series: not listed separately
The experiment in a line: Selectivity index, ratio of EC50 for human MCF10A cells under UV irradiation at 1.5 J/cm2 to EC50 for human A375 cells under UV irradiation at 1.5 J/cm2. The settings on record: MCF10A cells versus A375 cells, read-out: Ratio EC50. It is filed as toxicity. Summed up:
as §1
For `Cc1nc2oc(-c3ccccc3)nc2c2[nH]c(=O)ccc12`, the selectivity ratio came to 34.
On to `COc1ccc(-c2ccc3c(C)nc4c(nnn4-c4ccc(OC)cc4)c3n2)cc1`, for which the selectivity ratio was 57.

Tested on in another series: not listed separately
The experiment in a line: Dark toxicity against human MCF7 cells preincubated for 5 mins followed by compound washout and measured after 72 hrs by MTT assay. In kind it is cell-based.
Details: not given
In short, it runs like this: as §2
As to `COc1ccc(-n2nnc3c4[nH]c(=O)ccc4c(C)nc32)cc1`, the CC50 at 72 h was > 50 µM.
As to `Cc1ccc2c(C)nc3c(nnn3-c3ccccc3)c2n1`, the 50% cytotoxic concentration (CC50) at 72 h is > 50 µM.
Still for that read-out and setting: the result for `COc1cc(-n2nnc3c4nc(-c5ccccc5)ccc4c(C)nc32)cc(OC)c1OC` reads > 50 µM; that for `Cc1nc2oc(-c3ccccc3)nc2c2[nH]c(=O)ccc12`, > 50 µM; that for `COc1ccc(-c2ccc3c(C)nc4c(nnn4-c4ccc(OC)cc4)c3n2)cc1`, > 50 µM.
`Cc1nc2c(nnn2-c2ccccc2)c2nc(-c3ccccc3)ccc12`: the CC50 at 72 h was > 50 µM.

The test system of another series is MCF-10A. Kind of series: Phototoxicity against human MCF10A cells preincubated for 5 mins followed by compound washout and subsequent UV irradiation at 1.5 J/cm2 for 5 mins measured after 72 hrs by MTT assay. It is filed as cell-based. The conditions noted are these: light or radiation study. Summed up: (§3)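 Compounds were diluted in DMSO (0.5% final), applied in triplicate for 5 min, then washed out with PBS. After medium removal, cells were irradiated on ice for 5 min at 365 nm (1.5 J/cm²) and then kept 72 h at 37 °C. Viability was read by MTT at 540 nm and expressed relative to 0.5% DMSO controls given the same treatment. EC50 is the concentration killing 50%, as the mean ± SD of at least three experiments.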
In general, EC50 refers to the concentration at which the effect is half-maximal. Low values mean a more potent agent, high ones a less potent agent. In the case of `COc1ccc(-n2nnc3c4[nH]c(=O)ccc4c(C)nc32)cc1`, the EC50 was > 50 µM.
On to `Cc1ccc2c(C)nc3c(nnn3-c3ccccc3)c2n1`, for which the EC50 was > 50 µM.
On to `COc1cc(-n2nnc3c4nc(-c5ccccc5)ccc4c(C)nc32)cc(OC)c1OC`, for which the EC50 was > 50 µM.
For `Cc1nc2oc(-c3ccccc3)nc2c2[nH]c(=O)ccc12`, the EC50 is > 50 µM.
The same measure, in the same setting: in the case of `COc1ccc(-c2ccc3c(C)nc4c(nnn4-c4ccc(OC)cc4)c3n2)cc1` it was > 50 µM; in that of `Cc1nc2c(nnn2-c2ccccc2)c2nc(-c3ccccc3)ccc12`, > 50 µM.

The next series relates to HT-29. Kind of series: Phototoxicity index, ratio of CC50 for human HT-29 cells to EC50 for human HT-29 cells under UV irradiation at 1.5 J/cm2.
Details: not given
For the compound `COc1ccc(-c2ccc3c(C)nc4c(nnn4-c4ccc(OC)cc4)c3n2)cc1`, the “Ratio CC50/EC50” value is listed as >29.

Tested on in a further series: not listed separately
Kind of series: Dark toxicity against human A375 cells preincubated for 5 mins followed by compound washout and measured after 72 hrs by MTT assay. In kind it is cell-based, A-375.
Details: not given
In short, it runs like this: as §2
Consider `COc1ccc(-n2nnc3c4[nH]c(=O)ccc4c(C)nc32)cc1`, for which the CC50 at 72 h is > 50 µM.
Consider `Cc1ccc2c(C)nc3c(nnn3-c3ccccc3)c2n1`, for which the CC50 at 72 h is > 50 µM.
With `COc1cc(-n2nnc3c4nc(-c5ccccc5)ccc4c(C)nc32)cc(OC)c1OC`, the CC50 at 72 h is > 50 µM.
With `Cc1nc2oc(-c3ccccc3)nc2c2[nH]c(=O)ccc12`, the CC50 at 72 h is > 50 µM.
Same read-out and setting: in the case of `COc1ccc(-c2ccc3c(C)nc4c(nnn4-c4ccc(OC)cc4)c3n2)cc1` it was > 50 µM.
Regarding `Cc1nc2c(nnn2-c2ccccc2)c2nc(-c3ccccc3)ccc12`, the CC50 at 72 h was > 50 µM.

For another series, the system named is MCF7. The experiment in a line: Phototoxicity against human MCF7 cells preincubated for 5 mins followed by compound washout and subsequent UV irradiation at 1.5 J/cm2 for 5 mins measured after 72 hrs by MTT assay. In kind it is functional, cell-based. The conditions noted are these: MCF7, light or radiation study. Summed up: as §3
Turning to `COc1ccc(-n2nnc3c4[nH]c(=O)ccc4c(C)nc32)cc1`, the EC50 is > 50 µM.
Turning to `Cc1ccc2c(C)nc3c(nnn3-c3ccccc3)c2n1`, the EC50 was > 50 µM.
As for `COc1cc(-n2nnc3c4nc(-c5ccccc5)ccc4c(C)nc32)cc(OC)c1OC`, the EC50 was > 50 µM.
For the compound `Cc1nc2oc(-c3ccccc3)nc2c2[nH]c(=O)ccc12`, the EC50 is > 50 µM.
Take `COc1ccc(-c2ccc3c(C)nc4c(nnn4-c4ccc(OC)cc4)c3n2)cc1`: the EC50 was > 50 µM.
`Cc1nc2c(nnn2-c2ccccc2)c2nc(-c3ccccc3)ccc12`: the EC50 was > 50 µM.

For the next series, the system named is A-375. The experiment in a line: Phototoxicity against human A375 cells preincubated for 5 mins followed by compound washout and subsequent UV irradiation at 1.5 J/cm2 for 5 mins measured after 72 hrs by MTT assay. It is filed as functional, cell-based. The settings on record: A-375, light or radiation study. In short, it runs like this:
as §3
For `COc1ccc(-n2nnc3c4[nH]c(=O)ccc4c(C)nc32)cc1`, the EC50 was > 50 µM.
Same read-out and setting: the result for `Cc1ccc2c(C)nc3c(nnn3-c3ccccc3)c2n1` reads > 50 µM; that for `COc1cc(-n2nnc3c4nc(-c5ccccc5)ccc4c(C)nc32)cc(OC)c1OC`, > 50 µM; that for `Cc1nc2oc(-c3ccccc3)nc2c2[nH]c(=O)ccc12`, 1.49 µM.
As to `COc1ccc(-c2ccc3c(C)nc4c(nnn4-c4ccc(OC)cc4)c3n2)cc1`, the midpoint of the response, the EC50, lay at 0.875 µM.
In the case of `Cc1nc2c(nnn2-c2ccccc2)c2nc(-c3ccccc3)ccc12`, the EC50 is > 50 µM.

In another series the test system is HT-29. Kind of series: Phototoxicity against human HT-29 cells preincubated for 5 mins followed by compound washout and subsequent UV irradiation at 1.5 J/cm2 for 5 mins measured after 72 hrs by MTT assay. It is filed as functional, cell-based. The conditions noted are these: HT-29, light or radiation study. Summed up:
as §3
On to `COc1ccc(-n2nnc3c4[nH]c(=O)ccc4c(C)nc32)cc1`, for which the EC50 is > 50 µM.
As to `Cc1ccc2c(C)nc3c(nnn3-c3ccccc3)c2n1`, the EC50 was > 50 µM.
On to `COc1cc(-n2nnc3c4nc(-c5ccccc5)ccc4c(C)nc32)cc(OC)c1OC`, for which the EC50 is > 50 µM.
As to `Cc1nc2oc(-c3ccccc3)nc2c2[nH]c(=O)ccc12`, the EC50 was > 50 µM.
Take `COc1ccc(-c2ccc3c(C)nc4c(nnn4-c4ccc(OC)cc4)c3n2)cc1`: the midpoint of the response, the EC50, lay at 1.74 µM.
On to `Cc1nc2c(nnn2-c2ccccc2)c2nc(-c3ccccc3)ccc12`, for which the EC50 is > 50 µM.

Tested on in a further series: not listed separately
Kind of series: Dark toxicity against human HT-29 cells preincubated for 5 mins followed by compound washout and measured after 72 hrs by MTT assay. In kind it is cell-based.
Details: not given
In short, it runs like this:
as §2
For `COc1ccc(-n2nnc3c4[nH]c(=O)ccc4c(C)nc32)cc1`, the CC50 at 72 h is > 50 µM.
As to `Cc1ccc2c(C)nc3c(nnn3-c3ccccc3)c2n1`, the half-maximal cytotoxic concentration (CC50) at 72 h was > 50 µM.
For `COc1cc(-n2nnc3c4nc(-c5ccccc5)ccc4c(C)nc32)cc(OC)c1OC`, the CC50 at 72 h was > 50 µM.
Consider `Cc1nc2oc(-c3ccccc3)nc2c2[nH]c(=O)ccc12`, for which the CC50 at 72 h was > 50 µM.
On to `COc1ccc(-c2ccc3c(C)nc4c(nnn4-c4ccc(OC)cc4)c3n2)cc1`, for which the CC50 at 72 h was > 50 µM.
Still for that read-out and setting: in the case of `Cc1nc2c(nnn2-c2ccccc2)c2nc(-c3ccccc3)ccc12` it was > 50 µM.

The test system of the next series is A-375. The experiment in a line: Phototoxicity index, ratio of CC50 for human A375 cells to EC50 for human A375 cells under UV irradiation at 1.5 J/cm2.
Details: not given
For the compound `Cc1nc2oc(-c3ccccc3)nc2c2[nH]c(=O)ccc12`, the “Ratio CC50/EC50” value is recorded as >34.
In the case of `COc1ccc(-c2ccc3c(C)nc4c(nnn4-c4ccc(OC)cc4)c3n2)cc1`, the “Ratio CC50/EC50” value is reported as >57.
